Laboratory results: ChEMBL document CHEMBL1125376, “Class III antiarrhythmic activity of novel substituted 4-[(methylsulfonyl)amino]benzamides and sulfonamides” (J Med Chem, 1992)

Tests used:
[1] = species: Canis familiaris; assay: Effect on the transmembrane potential of dog Purkinje fibers paced at a basic cycle length of stimulation of 1000 ms, repolarization time to -60 mV, at a concentration of 0.3 uM; assay type: functional; settings: Canis lupus familiaris, Purkinje fiber
In short: (§1)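 Purkinje fiber bundles were taken from pentobarbital-anesthetized mongrel dogs. They were superfused at 37.5-38.0 °C with Tyrode's (mM: NaCl 138, KCl 4, CaCl2 2, NaHCO3 24, MgCl2 0.5, Na2HPO4 1.8, dextrose 5) gassed with 95% O2-5% CO2, pH 7.3-7.4. Stimulation used 2.0 ms pulses at twice threshold. Fibers were equilibrated ≥1 h before drug. Action potentials were recorded at 4-6 sites and averaged per fiber.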

[2] = species: Canis familiaris; assay: Effect on the transmembrane potential of dog Purkinje fibers paced at a basic cycle length of stimulation of 300 ms, repolarization time to -60 mV; assay type: functional; settings: Canis lupus familiaris; Purkinje fiber; in short: as §1
[3] = species: Canis familiaris; assay: Effect on the transmembrane potential of dog Purkinje fibers paced at a basic cycle length of stimulation of 300 ms, repolarization time to -60 mV, at a concentration of 0.3 uM; assay type: functional; settings: Canis lupus familiaris, Purkinje fiber; in short: as §1
[4] = species: Canis familiaris; assay: Effect on the transmembrane potential of dog Purkinje fibers paced at a basic cycle length of stimulation of 1000 ms, repolarization time to -60 mV; assay type: functional; settings: Canis lupus familiaris; Purkinje fiber; in short: as §1
[5] = test system: Canis familiaris; assay: Effect on atrial effective refractory period, after intravenous administration in open-chest anesthetized dogs at dose of 0.1 mg/kg; assay type: functional, Canis lupus familiaris, Cardiac atrium
[6] = test system: Canis familiaris; assay: Effect on ventricular effective refractory period, after intravenous administration in open-chest anesthetized dogs at dose of 0.1 mg/kg; assay type: functional, Canis lupus familiaris, Cardiac ventricle
[7] = test system: Canis familiaris; assay: Effect on ventricular effective refractory period, after intravenous administration in open-chest anesthetized dogs at dose of 1.0 mg/kg; assay type: functional, Canis lupus familiaris, Cardiac ventricle
In short: (§2)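 Mongrel dogs, pentobarbital-anesthetized (30 mg/kg iv plus 5 mg/kg per h), open chest. Compound given iv. Atrial and ventricular effective refractory periods and conduction times measured during pacing at 300 ms, along with heart rate and mean arterial pressure. Two doses per compound, chosen from dose-response runs. Values are % change from predrug, mean ± SE.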

[8] = test system: Canis familiaris; assay: Effect on atrial effective refractory period, after intravenous administration in open-chest anesthetized dogs at dose of 1.0 mg/kg; assay type: functional, Canis lupus familiaris, Cardiac atrium
[9] = test system: Canis familiaris; assay: Effect on heart rate, after intravenous administration in open-chest anesthetized dogs at dose of 0.1 mg/kg; assay type: functional, Canis lupus familiaris
[10] = test system: Canis familiaris; assay: Effect on heart rate, after intravenous administration in open-chest anesthetized dogs at dose of 1.0 mg/kg; assay type: functional, Canis lupus familiaris
[11] = test system: Canis familiaris; assay: Effect on mean arterial pressure, after intravenous administration in open-chest anesthetized dogs at dose of 0.1 mg/kg; assay type: functional, Canis lupus familiaris, Artery
[12] = test system: Canis familiaris; assay: Effect on mean arterial pressure, after intravenous administration in open-chest anesthetized dogs at dose of 1.0 mg/kg; assay type: functional, Canis lupus familiaris, Artery
[13] = test system: Canis familiaris; assay: Effect on ventricular conduction time, after intravenous administration in open-chest anesthetized dogs at dose of 0.1 mg/kg; assay type: functional, Canis lupus familiaris, Cardiac ventricle
[14] = test system: Canis familiaris; assay: Effect on ventricular conduction time, after intravenous administration in open-chest anesthetized dogs at dose of 1.0 mg/kg; assay type: functional, Canis lupus familiaris, Cardiac ventricle
[15] = test system: Canis familiaris; assay: Effect on atrial conduction time, after intravenous administration in open-chest anesthetized dogs at dose of 0.1 mg/kg; assay type: functional, Canis lupus familiaris, Cardiac atrium
[16] = test system: Canis familiaris; assay: Effect on atrial conduction time, after intravenous administration in open-chest anesthetized dogs at dose of 1.0 mg/kg; assay type: functional, Canis lupus familiaris, Cardiac atrium
[17] = test system: Canis familiaris; assay: Atrial conduction time, after intravenous administration in open-chest anesthetized dogs at dose of 0.05 mg/kg; assay type: functional, Canis lupus familiaris, Cardiac atrium
[18] = test system: Canis familiaris; assay: Atrial effective refractory period, after intravenous administration in open-chest anesthetized dogs at dose of 0.05 mg/kg; assay type: functional, Canis lupus familiaris, Cardiac atrium
[19] = test system: Canis familiaris; assay: Effect on ventricular effective refractory period, after intravenous administration in open-chest anesthetized dogs at dose of 0.05 mg/kg; assay type: functional, Canis lupus familiaris, Cardiac ventricle
[20] = test system: Canis familiaris; assay: Effect on ventricular effective refractory period, after intravenous administration in open-chest anesthetized dogs at dose of 0.5 mg/kg; assay type: functional, Canis lupus familiaris, Cardiac ventricle
[21] = test system: Canis familiaris; assay: Effect on heart rate, after intravenous administration in open-chest anesthetized dogs at dose of 0.05 mg/kg; assay type: functional, Canis lupus familiaris
[22] = test system: Canis familiaris; assay: Effect on heart rate, after intravenous administration in open-chest anesthetized dogs at dose of 0.5 mg/kg; assay type: functional, Canis lupus familiaris
[23] = test system: Canis familiaris; assay: Effect on mean arterial pressure, after intravenous administration in open-chest anesthetized dogs at dose of 0.05 mg/kg; assay type: functional, Canis lupus familiaris, Artery
[24] = test system: Canis familiaris; assay: Effect on mean arterial pressure, after intravenous administration in open-chest anesthetized dogs at dose of 0.5 mg/kg; assay type: functional, Canis lupus familiaris, Artery
[25] = test system: Canis familiaris; assay: Effect on trial effective refractory period, after intravenous administration in open-chest anesthetized dogs at dose of 0.5 mg/kg; assay type: functional, Canis lupus familiaris
[26] = test system: Canis familiaris; assay: Effect on ventricular conduction time, after intravenous administration in open-chest anesthetized dogs at dose of 0.05 mg/kg; assay type: functional, Canis lupus familiaris, Cardiac ventricle
[27] = test system: Canis familiaris; assay: Effect on ventricular conduction time, after intravenous administration in open-chest anesthetized dogs at dose of 0.5 mg/kg; assay type: functional, Canis lupus familiaris, Cardiac ventricle
[28] = test system: Canis familiaris; assay: Effect on atrial conduction time, after intravenous administration in open-chest anesthetized dogs at dose of 0.5 mg/kg; assay type: functional, Canis lupus familiaris, Cardiac atrium
[29] = test system: Canis familiaris; assay: Effect on atrial conduction time, after intravenous administration in open-chest anesthetized dogs at dose of 5.0 mg/kg; assay type: functional, Canis lupus familiaris, Cardiac atrium
[30] = test system: Canis familiaris; assay: Effect on ventricular conduction time, after intravenous administration in open-chest anesthetized dogs at dose of 2.5 mg/kg; assay type: functional, Canis lupus familiaris, Cardiac ventricle
[31] = test system: Canis familiaris; assay: Effect on ventricular conduction time, after intravenous administration in open-chest anesthetized dogs at dose of 5.0 mg/kg; assay type: functional, Canis lupus familiaris, Cardiac ventricle
[32] = test system: Canis familiaris; assay: Effect on ventricular effective refractory period, after intravenous administration in open-chest anesthetized dogs at dose of 2.5 mg/kg; assay type: functional, Canis lupus familiaris, Cardiac ventricle; in short: as §2
[33] = test system: Canis familiaris; assay: Effect on ventricular effective refractory period, after intravenous administration in open-chest anesthetized dogs at dose of 5.0 mg/kg; assay type: functional, Canis lupus familiaris, Cardiac ventricle; in short: as §2
[34] = test system: Canis familiaris; assay: Effect on atrial effective refractory period, after intravenous administration in open-chest anesthetized dogs at dose of 2.5 mg/kg; assay type: functional, Canis lupus familiaris, Cardiac atrium
[35] = test system: Canis familiaris; assay: Effect on atrial effective refractory period, after intravenous administration in open-chest anesthetized dogs at dose of 5.0 mg/kg; assay type: functional, Canis lupus familiaris, Cardiac atrium
[36] = test system: Canis familiaris; assay: Effect on heart rate, after intravenous administration in open-chest anesthetized dogs at dose of 2.5 mg/kg; assay type: functional, Canis lupus familiaris
[37] = test system: Canis familiaris; assay: Effect on heart rate, after intravenous administration in open-chest anesthetized dogs at dose of 5.0 mg/kg; assay type: functional, Canis lupus familiaris
[38] = test system: Canis familiaris; assay: Effect on mean arterial pressure, after intravenous administration in open-chest anesthetized dogs at dose of 2.5 mg/kg; assay type: functional, Canis lupus familiaris, Artery
[39] = test system: Canis familiaris; assay: Effect on mean arterial pressure, after intravenous administration in open-chest anesthetized dogs at dose of 5.0 mg/kg; assay type: functional, Canis lupus familiaris, Artery
[40] = test system: Canis familiaris; assay: Effect on atrial conduction time, after intravenous administration in open-chest anesthetized dogs at dose of 2.5 mg/kg; assay type: functional, Canis lupus familiaris, Cardiac atrium

Cc1cccc(CCN2CCC(C(=O)c3ccc(NS(C)(=O)=O)cc3)CC2)n1
APD60 [1]: 74 | APD60 [2]: 21 | APD60 [3]: 27 | APD60 [4]: 53 | Change [5]: 34% | Change [6]: 20% | Change [7]: 26% | Change [8]: 55% | Change [9]: -18% | Change [10]: -25% | Change [11]: -6% | Change [12]: -19% | Change [13]: -3% | Change [14]: -2% | Change [15]: 1% | Change [16]: 1%

CN(CCOc1ccc(NS(C)(=O)=O)cc1)CCc1ccc(NS(C)(=O)=O)cc1 [DOFETILIDE]
APD60 [2]: 30 | APD60 [3]: 42 | APD60 [4]: 67 | Change [17]: -4% | Change [18]: 46% | Change [19]: 23% | Change [20]: 27% | Change [21]: -14% | Change [22]: -24% | Change [23]: 1% | Change [24]: -2% | Change [25]: 65% | Change [26]: -4% | Change [27]: -4% | Change [28]: -9%

CC(C)NCC(O)c1ccc(NS(C)(=O)=O)cc1 (configuration not stated) [SOTALOL]
APD60 [2]: 18 | APD60 [4]: 56 | Change [29]: -7% | Change [30]: -1% | Change [31]: -1% | Change [32]: 19% | Change [33]: 25% | Change [34]: 42% | Change [35]: 57% | Change [36]: -27% | Change [37]: -28% | Change [38]: -16% | Change [39]: -17% | Change [40]: -5%

CS(=O)(=O)Nc1ccc(S(=O)(=O)NCCNc2ncccn2)cc1
APD60 [2]: -4 | APD60 [4]: 24
